Source: ChEMBL document CHEMBL3046139, “Preparation and phytotoxicity of novel kaurane diterpene amides with potential use as herbicides” (J Agric Food Chem, 2008)
Activity calls are given as the source filed them.

Legend:
Type in all cases: functional, organism-based
[1] = test system: Lactuca sativa; experiment: Phytotoxicity in Lactuca sativa cv. Grand Rapids (lettuce) assessed as inhibition of seed germination at 1 mM measured 5 days post compound treatment
Outline: (§1)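 Test solutions in deionized water, buffered with 10 mM MES and adjusted to pH 6.0-6.5 with NaOH. Concentrations below 10^-3 M made by dilution series. Osmotic pressure 30-38 mOsmolar. Petri dishes sealed with Parafilm and kept in the dark at 25 °C for 5 days, in triplicate. Seed counted as germinated when radicle was at least 0.2 mm. Radicle and shoot lengths measured by pachymeter with dishes held at 4 °C. Results given as percent difference from untreated control means. Student's t-test, P ≤ 0.05.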

[2] = test system: Lactuca sativa; experiment: Phytotoxicity in Lactuca sativa cv. Grand Rapids (lettuce) assessed as inhibition of seed germination at 10 uM measured 5 days post compound treatment; outline: as §1
[3] = test system: Lactuca sativa; experiment: Phytotoxicity in Lactuca sativa cv. Grand Rapids (lettuce) assessed as inhibition of shoot length at 1 mM measured 5 days post compound treatment; outline: as §1
[4] = test system: Lactuca sativa; experiment: Phytotoxicity in Lactuca sativa cv. Grand Rapids (lettuce) assessed as inhibition of seed germination at 0.1 uM measured 5 days post compound treatment; outline: as §1
[5] = test system: Lactuca sativa; experiment: Phytotoxicity in Lactuca sativa cv. Grand Rapids (lettuce) assessed as inhibition of radicle length at 1 mM measured 5 days post compound treatment; outline: as §1
[6] = test system: Lactuca sativa; experiment: Stimulation of shoot growth in Lactuca sativa cv. Grand Rapids (lettuce) at 0.1 uM measured 5 days post compound treatment; outline: as §1
[7] = test system: Lactuca sativa; experiment: Stimulation of radicle growth in Lactuca sativa cv. Grand Rapids (lettuce) at 10 uM measured 5 days post compound treatment; outline: as §1
[8] = test system: Lactuca sativa; experiment: Stimulation of shoot growth in Lactuca sativa cv. Grand Rapids (lettuce) at 10 uM measured 5 days post compound treatment; outline: as §1
[9] = test system: Lactuca sativa; experiment: Stimulation of radicle growth in Lactuca sativa cv. Grand Rapids (lettuce) at 0.1 uM measured 5 days post compound treatment; outline: as §1
[10] = test system: Lactuca sativa; experiment: Stimulation of seed germination in Lactuca sativa cv. Grand Rapids (lettuce) at 0.1 uM measured 5 days post compound treatment; outline: as §1
[11] = test system: Lactuca sativa; experiment: Stimulation of seed germination in Lactuca sativa cv. Grand Rapids (lettuce) at 1 mM measured 5 days post compound treatment; outline: as §1

C=C1C[C@@]23CC[C@@H]4[C@](C)(C(=O)NC5CCCCC5)CCC[C@@]4(C)C2=CC[C@@H]1C3
active: inhibition [1] | inhibition [2] | inhibition [3] | inhibition [4] | inhibition [5]

C=C1C[C@@]23CC[C@H]4[C@@](C)(CCC[C@@]4(C)C(=O)NC4CCCCC4)[C@@H]2CC[C@@H]1C3
active: inhibition [1] | inhibition [2] | inhibition [3] | inhibition [4] | inhibition [5]

C=C1C[C@@]23CC[C@H]4[C@@](C)(CCC[C@@]4(C)C(=O)N4CCOCC4)[C@@H]2CC[C@@H]1C3
active: inhibition [1] | inhibition [2] | inhibition [3] | inhibition [4] | inhibition [5]

C=C1C[C@@]23CC[C@@H]4[C@](C)(C(=O)N5CCOCC5)CCC[C@@]4(C)C2=CC[C@@H]1C3
active: inhibition [1] | inhibition [2] | inhibition [3] | inhibition [4] | inhibition [5]

C=C1C[C@@]23CC[C@@H]4[C@](C)(C(=O)Nc5ccccc5)CCC[C@@]4(C)C2=CC[C@@H]1C3
active: inhibition [1] | inhibition [2] | inhibition [3] | inhibition [4] | inhibition [5]

C=C1C[C@@]23CC[C@H]4[C@@](C)(CCC[C@@]4(C)C(=O)N4CCNCC4)[C@@H]2CC[C@@H]1C3
active: Activity [6] | inhibition [1] | Activity [7] | inhibition [2] | inhibition [3] | inhibition [4] | inhibition [5] | Activity [8] | Activity [9]

C=C1C[C@@]23CC[C@H]4[C@@](C)(CCC[C@@]4(C)C(=O)NCCCCCC)[C@@H]2CC[C@@H]1C3
active: inhibition [1] | inhibition [2] | inhibition [3] | inhibition [4] | inhibition [5]

C=C1C[C@@]23CC[C@@H]4[C@](C)(C(=O)NCCCN)CCC[C@@]4(C)C2=CC[C@@H]1C3
active: inhibition [1] | inhibition [2] | inhibition [3] | inhibition [4] | inhibition [5]

C=C1C[C@@]23CC[C@H]4[C@@](C)(CCC[C@@]4(C)C(=O)NCCCCN)[C@@H]2CC[C@@H]1C3
active: inhibition [1] | inhibition [3] | Activity [10] | inhibition [5]

C=C1C[C@]23C[C@@]1(O)CC[C@H]2[C@@]12C=C[C@H](O)[C@@](C)(C(=O)O1)[C@H]2[C@@H]3C(=O)O
active: Activity [11]

C=C1C[C@@]23CC[C@@H]4[C@](C)(C(=O)NCCCCCC)CCC[C@@]4(C)C2=CC[C@@H]1C3
active: inhibition [1] | inhibition [2] | inhibition [3] | inhibition [4] | inhibition [5]

C=C1C[C@@]23CC[C@@H]4[C@](C)(C(=O)NCCN)CCC[C@@]4(C)C2=CC[C@@H]1C3
active: inhibition [1] | inhibition [2] | inhibition [3] | inhibition [4] | inhibition [5]

C=C1C[C@@]23CC[C@@H]4[C@](C)(C(=O)NCCCCN)CCC[C@@]4(C)C2=CC[C@@H]1C3
active: inhibition [1] | inhibition [3] | Activity [10] | inhibition [5]

C=C1C[C@@]23CC[C@H]4[C@@](C)(CCC[C@@]4(C)C(=O)Nc4ccccc4)[C@@H]2CC[C@@H]1C3
active: inhibition [1] | inhibition [2] | inhibition [3] | inhibition [4] | inhibition [5]

C=C1C[C@@]23CC[C@@H]4[C@](C)(C(=O)N5CCNCC5)CCC[C@@]4(C)C2=CC[C@@H]1C3
active: Activity [6] | inhibition [1] | Activity [7] | inhibition [2] | inhibition [3] | inhibition [4] | inhibition [5] | Activity [8] | Activity [9]

C=C1C[C@@]23CC[C@H]4[C@@](C)(CCC[C@@]4(C)C(=O)NCCN)[C@@H]2CC[C@@H]1C3
active: inhibition [1] | inhibition [2] | inhibition [3] | inhibition [4] | inhibition [5]

C=C1C[C@@]23CC[C@H]4[C@@](C)(CCC[C@@]4(C)C(=O)NCCCN)[C@@H]2CC[C@@H]1C3
active: inhibition [1] | inhibition [2] | inhibition [3] | inhibition [4] | inhibition [5]
